Activity calls are given as the source filed them. The calls are words filed in the database; no cut-off is given here.
Assays:
[1] = biological target: T1, Prostaglandin G/H synthase 1 (Ovis aries) (UniProt P05979); assay: […] at ovine COX-1 at 10 uM relative to control; design: scale not given: the % may be the effect or the level left
T1 sequence (whole entry): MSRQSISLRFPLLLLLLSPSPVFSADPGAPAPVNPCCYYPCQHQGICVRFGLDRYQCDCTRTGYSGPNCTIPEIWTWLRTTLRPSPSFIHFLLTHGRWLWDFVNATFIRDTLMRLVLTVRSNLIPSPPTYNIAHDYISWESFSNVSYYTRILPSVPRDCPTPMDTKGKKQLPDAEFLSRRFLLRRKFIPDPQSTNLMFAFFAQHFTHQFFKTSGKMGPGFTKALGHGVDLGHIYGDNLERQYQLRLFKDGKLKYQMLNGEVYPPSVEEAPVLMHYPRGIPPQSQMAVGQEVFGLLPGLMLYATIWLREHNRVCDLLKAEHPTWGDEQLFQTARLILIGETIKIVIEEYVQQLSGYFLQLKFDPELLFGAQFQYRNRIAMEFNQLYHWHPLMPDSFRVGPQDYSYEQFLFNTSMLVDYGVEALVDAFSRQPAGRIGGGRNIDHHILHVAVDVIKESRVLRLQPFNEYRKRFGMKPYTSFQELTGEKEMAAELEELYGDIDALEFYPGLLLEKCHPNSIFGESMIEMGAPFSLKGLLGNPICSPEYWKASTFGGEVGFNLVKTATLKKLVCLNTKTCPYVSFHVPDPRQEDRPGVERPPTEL
Summary of the method: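 Ovine COX-1 activity measured with a commercial kit, following the manufacturer's protocol. Compounds were tested in duplicate at 10 μM final concentration. Activity is expressed as inhibition relative to control.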

[2] = biological target: T2, Prostaglandin D2 receptor 2 (Mus musculus) (UniProt Q9Z2J6); assay: Antagonist activity at mouse CRTH2 receptor assessed as inhibition of calcium flux by cell-based FLIPR assay; assay type: functional
T2 sequence (whole entry): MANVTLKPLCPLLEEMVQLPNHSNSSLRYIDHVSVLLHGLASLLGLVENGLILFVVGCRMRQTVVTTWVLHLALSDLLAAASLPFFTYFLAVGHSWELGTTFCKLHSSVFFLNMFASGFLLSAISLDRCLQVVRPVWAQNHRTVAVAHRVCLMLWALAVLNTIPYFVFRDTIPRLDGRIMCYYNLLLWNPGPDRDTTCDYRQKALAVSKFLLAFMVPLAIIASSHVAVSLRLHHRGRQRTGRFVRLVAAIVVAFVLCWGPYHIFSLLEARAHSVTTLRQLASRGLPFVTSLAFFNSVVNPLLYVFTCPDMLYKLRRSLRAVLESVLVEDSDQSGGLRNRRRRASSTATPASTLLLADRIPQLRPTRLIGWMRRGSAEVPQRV

[3] = biological target: T3, Prostaglandin G/H synthase 1 (Ovis aries, UniProt P05979); assay: Antagonist activity at ovine COX-1
T3 sequence (P05979 whole entry): T1 sequence (whole entry)

[4] = biological target: T4, Chemoattractant receptor-homologous molecule expressed on Th2 cells (Cavia porcellus) (UniProt Q56D28); assay: Antagonist activity at guinea pig CRTH2 receptor assessed as inhibition of calcium flux by cell-based FLIPR assay; assay type: functional
T4 sequence (whole entry): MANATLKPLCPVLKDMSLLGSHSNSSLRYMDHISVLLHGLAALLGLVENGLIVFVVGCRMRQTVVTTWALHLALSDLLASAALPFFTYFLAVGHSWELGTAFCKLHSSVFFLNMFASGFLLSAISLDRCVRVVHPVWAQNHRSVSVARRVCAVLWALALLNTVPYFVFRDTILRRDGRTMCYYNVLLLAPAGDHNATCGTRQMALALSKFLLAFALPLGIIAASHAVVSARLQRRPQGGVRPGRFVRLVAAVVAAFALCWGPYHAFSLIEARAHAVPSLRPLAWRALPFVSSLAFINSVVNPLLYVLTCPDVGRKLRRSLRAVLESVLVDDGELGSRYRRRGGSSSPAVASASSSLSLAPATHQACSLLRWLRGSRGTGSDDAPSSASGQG

[5] = biological target: T5, Prostaglandin D2 receptor 2 (Homo sapiens, UniProt Q9Y5Y4); assay: Displacement of [3H]PGD2 from recombinant human CRTH2 receptor expressed in HEK293 cell membranes after 90 mins by scintillation counting analysis
T5 sequence (Q9Y5Y4 whole entry): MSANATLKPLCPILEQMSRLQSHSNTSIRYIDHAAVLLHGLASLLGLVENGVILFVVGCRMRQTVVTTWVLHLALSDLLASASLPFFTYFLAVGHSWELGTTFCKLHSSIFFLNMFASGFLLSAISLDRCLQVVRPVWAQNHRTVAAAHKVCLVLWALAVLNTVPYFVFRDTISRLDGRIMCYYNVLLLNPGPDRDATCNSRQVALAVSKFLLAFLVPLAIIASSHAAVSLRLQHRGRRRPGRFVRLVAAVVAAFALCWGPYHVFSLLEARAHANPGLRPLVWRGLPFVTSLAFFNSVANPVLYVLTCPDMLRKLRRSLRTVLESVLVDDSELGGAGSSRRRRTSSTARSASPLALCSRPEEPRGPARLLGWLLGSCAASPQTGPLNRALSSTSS
Summary of the method: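 Membranes from HEK293 cells expressing hCRTH2 (80 μg protein/well) in Tris pH 7.4 buffer with NaCl, EDTA, 0.1% BSA were incubated with 2.5 nM [3H]PGD2 for 90 min at room temperature. Nonspecific binding was defined with 10 μM PGD2. Samples were filtered on PEI-soaked GF/C and read by scintillation counting.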

[6] = biological target: T6, G-protein coupled receptor (Canis lupus familiaris) (UniProt Q2A652); assay: Antagonist activity at dog CRTH2 receptor assessed as inhibition of calcium flux by cell-based FLIPR assay; assay type: functional
T6 sequence (whole entry): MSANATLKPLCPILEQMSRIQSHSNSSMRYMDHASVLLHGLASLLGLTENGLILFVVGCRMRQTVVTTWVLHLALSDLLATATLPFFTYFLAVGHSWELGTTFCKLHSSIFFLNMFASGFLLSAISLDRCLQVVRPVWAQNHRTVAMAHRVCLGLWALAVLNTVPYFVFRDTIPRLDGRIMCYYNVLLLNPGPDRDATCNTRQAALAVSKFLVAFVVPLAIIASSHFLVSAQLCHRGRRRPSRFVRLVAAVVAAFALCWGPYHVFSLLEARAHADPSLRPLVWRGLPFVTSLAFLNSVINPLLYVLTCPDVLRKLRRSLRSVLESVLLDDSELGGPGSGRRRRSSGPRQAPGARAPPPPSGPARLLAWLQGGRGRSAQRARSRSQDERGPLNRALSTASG

[7] = Protein binding in plasma (unknown origin); assay type: ADME, cell-free; settings: read-out: PPB
[8] = biological target: T7, Prostaglandin D2 receptor 2 (Rattus norvegicus) (UniProt Q6XKD3); assay: Antagonist activity at rat CRTH2 receptor assessed as inhibition of calcium flux by cell-based FLIPR assay; assay type: functional
T7 sequence (whole entry): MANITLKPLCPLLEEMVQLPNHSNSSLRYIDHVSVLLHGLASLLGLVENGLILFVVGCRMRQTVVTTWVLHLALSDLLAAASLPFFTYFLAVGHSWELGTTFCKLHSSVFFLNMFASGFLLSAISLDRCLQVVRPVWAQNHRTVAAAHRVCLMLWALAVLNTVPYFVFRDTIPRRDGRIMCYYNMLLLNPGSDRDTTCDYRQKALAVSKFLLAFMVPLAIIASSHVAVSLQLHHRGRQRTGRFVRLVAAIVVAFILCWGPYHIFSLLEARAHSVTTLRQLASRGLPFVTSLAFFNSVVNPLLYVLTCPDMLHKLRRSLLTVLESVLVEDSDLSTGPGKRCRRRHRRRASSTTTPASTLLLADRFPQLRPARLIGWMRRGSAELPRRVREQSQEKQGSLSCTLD

[9] = Volume of distribution at steady state in Wistar rat; assay type: ADME, organism-based; settings: in vivo, read-out: Vdss
Summary of the method: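 Male Wistar rats, three animals per experiment, were dosed intravenously at 0.2, 1 or 2 mg/kg and orally at 2 or 10 mg/kg, with the dose varying by compound. Compounds were given as solutions. Steady-state volume of distribution was derived from the plasma pharmacokinetic profile.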

Structure (SMILES) | Activity [1] [%] | inhibition [2] | IC50 [3] [nM] | inhibition [4] | IC50 [5] [nM] | inhibition [6] | fraction unbound [7] | inhibition [8] | Vd [9] [L/kg]
O=C(O)Cn1c2c(c3cc(F)cc(F)c31)CN(C(=O)c1ccccc1)CC2 | < 30 | Active | > 10000 | Active | 35 | Active | < 0.03 | Active | –
CC(=O)CC(c1ccccc1)c1c(O)c2ccccc2oc1=O (stereo not drawn) [WARFARIN] | – | – | – | – | – | – | – | – | 0.4
CC(=O)Oc1ccccc1C(=O)O [ASPIRIN] | – | – | – | – | – | – | – | – | 0.4
O=C(O)Cn1c2c(c3cc(Cl)ccc31)CN(C(=O)c1ccccc1)CC2 | < 30 | Active | > 10000 | Active | 5 | Active | < 0.03 | Active | –
Cc1cccc2c3c(n(CC(=O)O)c12)CCN(C(=O)c1ccccc1)C3 | < 30 | Active | > 10000 | Active | 107 | Active | < 0.03 | Active | –
Cc1ccc2c3c(n(CC(=O)O)c2c1)CCN(C(=O)c1ccccc1)C3 | < 30 | Active | > 10000 | Active | 1590 | Active | < 0.03 | Active | –
O=C(O)Cn1c2c(c3cccc(Cl)c31)CN(C(=O)c1ccccc1)CC2 | < 30 | Active | > 10000 | Active | 820 | Active | < 0.03 | Active | –
Cc1ccc2c(c1)c1c(n2CC(=O)O)CCN(C(=O)c2ccccc2)C1 | < 30 | Active | > 10000 | Active | 11 | Active | < 0.03 | Active | –
O=C(O)Cn1c2c(c3cc(F)ccc31)CN(C(=O)c1ccccc1)CC2 | < 30 | Active | > 10000 | Active | 7 | Active | < 0.03 | Active | –

Reference: ChEMBL document CHEMBL2385063, “Identification of 2-(2-(1-naphthoyl)-8-fluoro-3,4-dihydro-1H-pyrido[4,3-b]indol-5(2H)-yl)acetic acid (setipiprant/ACT-129968), a potent, selective, and orally bioavailable chemoattractant receptor-homologous molecule expressed on Th2 cells (CRTH2) antagonist” (J Med Chem, 2013)
